# Measured values published in ChEMBL document CHEMBL4619808, “Tailoring the Physicochemical Properties of Antimicrobial Peptides onto a Thiazole-Based γ-Peptide Foldamer” (J Med Chem, 2020).
# Columns and labels:
# Staphylococcus aureus [1] = assay: Microbicidal activity against Staphylococcus aureus ATCC 6538 assessed as inhibition of colony growth incubated for 24 hrs followed by replating and further incubated for 24 hrs; type: functional; conditions: ATCC 6538, 24 h
# Pseudomonas aeruginosa [2] = assay: Antimicrobial activity against Pseudomonas aeruginosa ATCC 9027 assessed as inhibition of microbial growth incubated for 24 hrs; type: functional; conditions: ATCC 9027, 24 h
# Summary of the method: (§1)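 Broth microdilution. Strains grown overnight on TSA at 37°C, suspended to 10⁸ CFU/mL in Tryptone-Sel, then diluted to 10⁶ CFU/mL in double-strength Mueller-Hinton broth. Two-fold serial dilutions in sterile water (pH 7.4–7.7) mixed 1:1 with inoculum. Incubation 24 h at 37°C. MIC is the lowest concentration inhibiting growth. Duplicate wells, three independent experiments.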
# Bacillus subtilis [3] = assay: Antimicrobial activity against Bacillus subtilis ATCC 6633 assessed as inhibition of microbial growth incubated for 24 hrs; type: functional; conditions: ATCC 6633, 24 h; summary of the method: as §1
# Candida albicans [4] = assay: Antimicrobial activity against Candida albicans ATCC 10231 assessed as inhibition of microbial growth incubated for 48 hrs; type: functional; conditions: ATCC 10231, 48 h
# Summary of the method: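 C. albicans grown 48 h on Sabouraud at 20–25°C, suspended to 10⁸ CFU/mL, then diluted to 10⁶ CFU/mL in double-strength Mueller-Hinton broth. Two-fold serial dilutions in water (pH 7.4–7.7) mixed 1:1 with inoculum. Incubation 48 h at 25°C. MIC is the lowest concentration inhibiting growth. Duplicate wells, three independent experiments.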
# Enterococcus faecalis [5] = assay: Microbicidal activity against Enterococcus faecalis ATCC 29121 assessed as inhibition of colony growth incubated for 24 hrs followed by replating and further incubated for 24 hrs; type: functional; conditions: ATCC 29121, 24 h
# Escherichia coli [6] = assay: Antimicrobial activity against Escherichia coli ATCC 8739 assessed as inhibition of microbial growth incubated for 24 hrs; type: functional; conditions: ATCC 8739, 24 h; summary of the method: as §1
# Staphylococcus aureus [7] = assay: Antimicrobial activity against Staphylococcus aureus ATCC 6538 assessed as inhibition of microbial growth incubated for 24 hrs; type: functional; conditions: ATCC 6538, 24 h; summary of the method: as §1
# Bacillus subtilis [8] = assay: Microbicidal activity against Bacillus subtilis ATCC 6633 assessed as inhibition of colony growth incubated for 24 hrs followed by replating and further incubated for 24 hrs; type: functional; conditions: ATCC 6633, 24 h
# Enterococcus faecalis [9] = assay: Antimicrobial activity against Enterococcus faecalis ATCC 29121 assessed as inhibition of microbial growth incubated for 24 hrs; type: functional; conditions: ATCC 29121, 24 h; summary of the method: as §1
# [10] = Hemolytic activity in human RBC assessed as induction of hemolysis incubated for 1 hr; type: cell-based, Erythrocyte; conditions: red blood cells (erythrocytes), read-out: HD50
# Summary of the method: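 Human RBCs washed in PBS and used at 5% packed cell volume, mixed 1:1 with two-fold serial dilutions in PBS (pH 7.4–7.7). Incubation 1 h at 37°C, then centrifugation at 1500g for 10 min at 5°C. Supernatant absorbance read at 490 nm against PBS (0%) and 1% SDS/Tris (100%) controls. HC50 from three independent experiments, double duplicate.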
# Candida albicans [11] = assay: Microbicidal activity against Candida albicans ATCC 10231 assessed as inhibition of colony growth incubated for 48 hrs followed by replating and further incubated for 48 hrs; type: functional; conditions: ATCC 10231, 48 h
# Escherichia coli [12] = assay: Microbicidal activity against Escherichia coli ATCC 8739 assessed as inhibition of colony growth incubated for 24 hrs followed by replating and further incubated for 24 hrs; type: functional; conditions: ATCC 8739, 24 h
# Pseudomonas aeruginosa [13] = assay: Microbicidal activity against Pseudomonas aeruginosa ATCC 9027 assessed as inhibition of colony growth incubated for 24 hrs followed by replating and further incubated for 24 hrs; type: functional; conditions: ATCC 9027, 24 h
# Escherichia coli [14] = assay: Antimicrobial activity against Escherichia coli ATCC 8739 assessed as inhibition of microbial growth measured after 8 passes in presence of sublethal compound concentration concentrations; type: functional
SMILES,MBC (Staphylococcus aureus [1]),MIC (Pseudomonas aeruginosa [2]),MIC (Bacillus subtilis [3]),MIC (Candida albicans [4]),MBC (Enterococcus faecalis [5]),MIC (Escherichia coli [6]),MIC (Staphylococcus aureus [7]),MBC (Bacillus subtilis [8]),MIC (Enterococcus faecalis [9]),HC50 at 1 h [10],MBC (Candida albicans [11]),MBC (Escherichia coli [12]),MBC (Pseudomonas aeruginosa [13]),MIC (Escherichia coli [14])
CC(=O)N[C@@H](CCCNC(=N)N)c1nc(C)sc1C(=O)N[C@@H](C)c1nc(C)sc1C(=O)N[C@@H](C)c1nc(C)sc1C(=O)N[C@@H](CCCNC(=N)N)c1nc(C)sc1C(=O)N[C@@H](C)c1nc(C)sc1C(=O)N[C@@H](C)c1nc(C)sc1C(=O)N[C@@H](CCCNC(=N)N)c1nc(C)sc1C(=O)N[C@@H](C)c1nc(C)sc1C(=O)N[C@@H](C)c1nc(C)sc1C(=O)N[C@@H](CCCNC(=N)N)c1nc(C)sc1C(=O)N[C@@H](C)c1nc(C)sc1C(=O)N[C@@H](C)c1nc(C)sc1C(N)=O,8.3 µM,> 100 µM,0.5 µM,25 µM,11.5 µM,23 µM,3.1 µM,0.5 µM,3.1 µM,46 µM,50 µM,30 µM,–,–
CC(=O)N[C@@H](CCCCN)c1nc(C)sc1C(=O)N[C@@H](C)c1nc(CCCCN)sc1C(=O)N[C@@H](C)c1nc(C)sc1C(=O)N[C@@H](CCCCN)c1nc(C)sc1C(=O)N[C@@H](C)c1nc(CCCCN)sc1C(=O)N[C@@H](C)c1nc(C)sc1C(=O)N[C@@H](CCCCN)c1nc(C)sc1C(=O)N[C@@H](C)c1nc(CCCCN)sc1C(=O)N[C@@H](C)c1nc(C)sc1C(=O)N[C@@H](CCCCN)c1nc(C)sc1C(=O)N[C@@H](C)c1nc(CCCCN)sc1C(=O)N[C@@H](C)c1nc(C)sc1C(N)=O,57 µM,3.9 µM,0.5 µM,3.7 µM,> 150 µM,1.6 µM,26 µM,0.5 µM,> 150 µM,> 100 µM,3.7 µM,1.6 µM,5.2 µM,–
CC[C@H](C)[C@H](NC(=O)CN)C(=O)NCC(=O)N[C@@H](C)C(=O)N[C@H](C(=O)N[C@@H](CC(C)C)C(=O)N[C@@H](CCCCN)C(=O)N[C@H](C(=O)N[C@@H](CC(C)C)C(=O)N[C@H](C(=O)N[C@H](C(=O)NCC(=O)N[C@@H](CC(C)C)C(=O)N1CCC[C@H]1C(=O)N[C@@H](C)C(=O)N[C@@H](CC(C)C)C(=O)N[C@H](C(=O)N[C@@H](CO)C(=O)N[C@@H](Cc1c[nH]c2ccccc12)C(=O)N[C@H](C(=O)N[C@@H](CCCCN)C(=O)N[C@@H](CCCNC(=N)N)C(=O)N[C@@H](CCCCN)C(=O)N[C@@H](CCCNC(=N)N)C(=O)N[C@@H](CCC(N)=O)C(=O)N[C@@H](CCC(N)=O)C(N)=O)[C@@H](C)CC)[C@@H](C)CC)[C@@H](C)O)[C@@H](C)O)C(C)C)C(C)C [MELITTIN],1.2 µM,–,–,1.6 µM,1.6 µM,–,–,1.1 µM,1.6 µM,–,1.6 µM,4.7 µM,3.1 µM,–
CC(=O)N[C@@H](CCCCN)c1nc(C)sc1C(=O)N[C@@H](C)c1nc(CCCCN)sc1C(=O)N[C@@H](C)c1nc(C)sc1C(=O)N[C@@H](CCCCN)c1nc(C)sc1C(=O)N[C@@H](C)c1nc(CCCCN)sc1C(=O)N[C@@H](C)c1nc(C)sc1C(N)=O,> 150 µM,> 150 µM,30 µM,62.5 µM,> 150 µM,> 150 µM,> 150 µM,30 µM,> 150 µM,> 100 µM,130 µM,> 150 µM,> 150 µM,–
CO/N=C(\C(=O)N[C@@H]1C(=O)N2C(C(=O)O)=C(COC(C)=O)CS[C@H]12)c1csc(N)n1 [CEFOTAXIME],–,–,–,–,–,< 0.05 µg/mL,–,–,–,–,–,–,–,0.8 µg/mL
CC(=O)N[C@@H](CCCNC(=N)N)c1nc(C)sc1C(=O)N[C@@H](C)c1nc(CCCNC(=N)N)sc1C(=O)N[C@@H](C)c1nc(C)sc1C(=O)N[C@@H](CCCNC(=N)N)c1nc(C)sc1C(=O)N[C@@H](C)c1nc(CCCNC(=N)N)sc1C(=O)N[C@@H](C)c1nc(C)sc1C(=O)N[C@@H](CCCNC(=N)N)c1nc(C)sc1C(=O)N[C@@H](C)c1nc(CCCNC(=N)N)sc1C(=O)N[C@@H](C)c1nc(C)sc1C(N)=O,16.5 µM,54 µM,0.5 µM,9.4 µM,> 100 µM,0.8 µM,14.6 µM,0.5 µM,100 µM,> 100 µM,12.5 µM,0.8 µM,100 µM,–
CC(=O)N[C@@H](CCCCN)c1nc(C)sc1C(=O)N[C@@H](C)c1nc(CCCCN)sc1C(=O)N[C@@H](C)c1nc(C)sc1C(=O)N[C@@H](CCCCN)c1nc(C)sc1C(=O)N[C@@H](C)c1nc(CCCCN)sc1C(=O)N[C@@H](C)c1nc(C)sc1C(=O)N[C@@H](CCCCN)c1nc(C)sc1C(=O)N[C@@H](C)c1nc(CCCCN)sc1C(=O)N[C@@H](C)c1nc(C)sc1C(N)=O,> 150 µM,42 µM,0.8 µM,10.4 µM,> 150 µM,5.2 µM,> 150 µM,0.8 µM,> 150 µM,> 100 µM,10.4 µM,7.3 µM,83 µM,–
CC(=O)N[C@@H](CCCCN)c1nc(C)sc1C(=O)N[C@@H](C)c1nc(CCCCN)sc1C(=O)N[C@@H](C)c1nc(C)sc1C(N)=O,> 150 µM,> 150 µM,> 150 µM,> 150 µM,> 150 µM,> 150 µM,> 150 µM,> 150 µM,> 150 µM,> 100 µM,> 150 µM,> 150 µM,> 150 µM,–
CC(=O)N[C@@H](CCCCN)c1nc(C)sc1C(=O)N[C@@H](CC(C)C)c1nc(CCCCN)sc1C(=O)N[C@@H](C)c1nc(CC(C)C)sc1C(=O)N[C@@H](CCCCN)c1nc(C)sc1C(=O)N[C@@H](CC(C)C)c1nc(CCCCN)sc1C(=O)N[C@@H](C)c1nc(CC(C)C)sc1C(=O)N[C@@H](CCCCN)c1nc(C)sc1C(=O)N[C@@H](CC(C)C)c1nc(CCCCN)sc1C(=O)N[C@@H](C)c1nc(CC(C)C)sc1C(=O)N[C@@H](CCCCN)c1nc(C)sc1C(=O)N[C@@H](CC(C)C)c1nc(CCCCN)sc1C(=O)N[C@@H](C)c1nc(CC(C)C)sc1C(N)=O,25 µM,14.6 µM,4.2 µM,25 µM,12.5 µM,14.6 µM,16.7 µM,6.2 µM,10.4 µM,> 100 µM,25 µM,16.5 µM,19 µM,–
CC(=O)N[C@@H](CCCCN)c1nc(C)sc1C(=O)N[C@@H](C)c1nc(C)sc1C(=O)N[C@@H](C)c1nc(CCCCN)sc1C(=O)N[C@@H](C)c1nc(C)sc1C(=O)N[C@@H](C)c1nc(CCCCN)sc1C(=O)N[C@@H](CCCCN)c1nc(C)sc1C(=O)N[C@@H](C)c1nc(CCCCN)sc1C(=O)N[C@@H](CCCCN)c1nc(C)sc1C(=O)N[C@@H](C)c1nc(C)sc1C(=O)N[C@@H](C)c1nc(C)sc1C(=O)N[C@@H](C)c1nc(CCCCN)sc1C(=O)N[C@@H](CCCCN)c1nc(C)sc1C(N)=O,> 100 µM,100 µM,0.8 µM,50 µM,> 150 µM,5.2 µM,100 µM,0.8 µM,> 150 µM,> 100 µM,62.5 µM,8.3 µM,> 100 µM,–
